Screens from PubChem BioAssay.
Compounds with a hit are over-represented: about 2.8% of the library has one in this group of screens.
T cell HTS = T cell immune modulation candidate | 2C CD8+ T cell-vesicle binding, flow cytometry; stronger effect = lower value | response (vesicle binding), % at 7 µM | 330,000 tested, 0.068% active | AID 2052;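 active = response, share of CD8 T cells binding vesicles, and their 90th percentile fluorescence all below set limits, cut at about 80% in these data, passing the limit was not always enough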;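 note: values below 100% mean blocked vesicle binding to the CD8+ T cells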
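Benchmarks: naked versus QL9-loaded vesicles / Assay system: purified 2C TCR transgenic mouse naive CD8+ T cells / Technique: high-throughput flow cytometry with anti-B7-1 and anti-CD8 staining / Timing: Cell–vesicle co-incubation 1.5 h at 37 °C, staining 20 min on ice / Read-out: percent CD8+ FL2 mean versus row control / Probe or stimulus: QL9-loaded Drosophila micro-vesicles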
Rtt109 Vps75 = C. albicans Rtt109 histone acetyltransferase inhibition | Q5AAJ8 | purified Rtt109/Vps75, ThioGlo CoA-SH fluorescence, 4 h | inhibition, % at 34.9 µM | 330,000 tested, 0.16% active | AID 540336;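 active = inhibition of at least 50% in every replicate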
Target sequence (Q5AAJ8 whole entry, looked up): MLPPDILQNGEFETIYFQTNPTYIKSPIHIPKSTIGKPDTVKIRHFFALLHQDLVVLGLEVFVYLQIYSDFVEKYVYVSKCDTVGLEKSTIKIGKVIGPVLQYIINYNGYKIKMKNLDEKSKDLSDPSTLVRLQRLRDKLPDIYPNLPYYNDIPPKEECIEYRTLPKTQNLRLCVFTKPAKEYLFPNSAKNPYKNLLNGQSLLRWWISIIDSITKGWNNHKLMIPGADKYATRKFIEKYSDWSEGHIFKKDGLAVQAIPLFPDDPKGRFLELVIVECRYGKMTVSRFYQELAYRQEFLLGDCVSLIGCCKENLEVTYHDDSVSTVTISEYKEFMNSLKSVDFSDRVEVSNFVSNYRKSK
GASC-1 inh = human JMJD2C demethylase inhibition; GST-JMJD2C(1-420) H3K9me3 demethylation, DELFIA europium; 330,000 tested, 0.069% active; AID 2099; inhibition, % at 2.35 µM;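 active = more than half of a compound's replicate wells show inhibition beyond 50%, single wells judged on their own value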;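 note: signal counts dimethyl H3K9 product captured on neutravidin plate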
GRIN3A LBD mod = modulators (binders) of human NR3A ligand-binding domain | 340,000 tested, 2.5% active | NR3A LBD differential scanning fluorimetry, Tm shift; 0% = protein alone, 100% = glycine-bound protein | Tm shift relative to glycine control, % at 25 µM | AID 1259313;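 active = melting temperature shift of at least 10% of the positive control shift, at one fixed dose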
Each line names hits and unclear results; the compound was inactive in the other large screens.

Nc1cccc(Oc2ccc([N+](=O)[O-])cc2)c1	none
Cc1c(CCO)c(=O)[nH]n1S(=O)(=O)c1ccc(Cl)cc1Cl	none
O=S(=O)(c1ccc(F)cc1F)N1CCN(CCO)CC1	GRIN3A LBD mod 13 (no result: T cell HTS, GASC-1 inh)
N#C/C(=C\c1ccc(-c2cccc([N+](=O)[O-])c2)o1)C(=O)Nc1nc(-c2cccs2)cs1	GRIN3A LBD mod 11.4
COc1cc(-c2nnc(SCC(=O)Nc3ccc(C(=O)O)cc3)o2)cc(OC)c1OC	none
Cc1ccnc(Nc2nc(-c3ccc(O)c(O)c3)cs2)c1	GRIN3A LBD mod 39
CCC(=O)Nc1ccc(C(=O)Nc2ccc3c(c2)OCO3)cc1	none
COc1ccc(C(=O)N2CCC3(CC2)NCCc2[nH]cnc23)cc1OC	none
C#CCOCCOCCOCCNc1nc(N2CCN(C(=O)CCCCCCCCCCNC(=O)Cn3cc(CCCCCN)nn3)CC2)nc(N2CCN(C(=O)CCCCCCCCCCNC(=O)Cn3cc(CCCCCN)nn3)CC2)n1	Rtt109 Vps75 inconclusive (no result: GASC-1 inh)
Cc1cc(C)cc(NS(=O)(=O)c2ccc(NC(=S)NC(=O)c3cccs3)cc2)c1	GRIN3A LBD mod 24
C=CCNC(=O)c1ccccc1NC(=O)c1ccc(Cl)c(S(=O)(=O)Nc2ccccc2)c1	GRIN3A LBD mod 14
CC(C)=CCOc1ccc([C@@H]2COc3c(ccc4c3C=CC(C)(C)O4)C2)c(O)c1	GRIN3A LBD mod 15
O=C(O)c1cc(N=Nc2c(O)ccc3ccccc23)cc(C(=O)O)c1	none (no result: T cell HTS, Rtt109 Vps75, GASC-1 inh)
CCCCN(C(=O)c1ccc(C)o1)c1c(N)n(CC(C)C)c(=O)[nH]c1=O	none
Cc1ccc(N=CC=C2OC(C)(C)C(C)(C)O2)c(C)c1	GRIN3A LBD mod 15
CCN1CCN(c2ccc(S(=O)(=O)N3CCOCC3)cc2NC(=O)c2ccc(F)cc2Cl)CC1	none
CCOC(=O)c1c(CSc2ccccc2)n(C)c2ccc(O)c(CN3CCOCC3)c12	GRIN3A LBD mod 14
CN(c1ccc(OCC(=O)OCC(=O)Nc2ccc([N+](=O)[O-])cc2)cc1)S(=O)(=O)c1cccs1	none (no result: T cell HTS, GASC-1 inh)
Cn1c(SCC(=O)Nc2cc(Cl)cc(Cl)c2)nnc1-c1ccc2nonc2c1	GRIN3A LBD mod 45.4 (no result: Rtt109 Vps75)
CCC(=O)NC(=S)Nc1ccc(NC(=O)c2ccc(OC)cc2)cc1	none
Oc1cccc2c(NC(=S)Nc3ccc(SC(F)F)cc3)cccc12	GRIN3A LBD mod 25.4
COc1cc(OC)c2ccc(=O)oc2c1C(CCN1CCCC1)c1ccc2c(c1)OCO2 (stereo unspecified)	none
O=Cc1c[nH]c2cccc(OCc3ccccc3)c12	none (no result: T cell HTS, GASC-1 inh)
CCc1ccccc1NC(=O)CSc1nc(-c2ccccc2)nn1C(=O)c1cccc([N+](=O)[O-])c1	none (no result: Rtt109 Vps75, GRIN3A LBD mod)
COc1ccc(N(CC(=O)N/N=C/c2ccc(OC3CSC3)cc2)S(=O)(=O)c2ccccc2)cc1	GRIN3A LBD mod 16
CCn1c(CC(=O)Nc2ccc(F)cc2)nnc1SCC(=O)Nc1nnc(C)s1	none
CCCC(=O)Nc1nc2ccc(OC)cc2s1	none
Cc1nc2ccccc2nc1N/N=C/c1ccc(O)cc1	GRIN3A LBD mod 11
Cc1cccnc1Nc1nc(-c2ccc(O)c(O)c2)cs1	GRIN3A LBD mod 28
COc1cc(/C=C/c2nc3ccccc3c(=O)[nH]2)cc(Br)c1O	GRIN3A LBD mod 23
CCCCC1(C)OC(=O)C(=Cc2ccc(N(CC)CC)cc2)C(=O)O1 (stereo unspecified)	none
O=C(Nc1cccc(-c2nc3cccnc3s2)c1)c1ccco1	none
Cc1c(N=C2N=C(NC(=O)c3cccs3)c3ccccc32)c(=O)n(-c2ccccc2)n1C	none
CCOC(=O)C1=C(COC(=O)c2ccc(OC)c(S(=O)(=O)N3CCOCC3)c2)NC(=O)NC1C (stereo unspecified)	none (no result: T cell HTS, GASC-1 inh)
O=C(N1CCOCC1)N1CCc2ccccc21	none
CSCCC(NS(=O)(=O)c1ccc(C)cc1)C(=O)Nc1ccc(C)cn1 (stereo unspecified)	none
O=C(Nc1ccc2nsnc2c1)c1ccc2c(c1)OCO2	GRIN3A LBD mod 14
O=C(c1ccc(NC(=S)Nc2ccc(Cl)c(Cl)c2)cc1)N1CCCC1	GRIN3A LBD mod 15.0
O=C(O)c1cc(S(=O)(=O)N(Cc2ccccc2)c2ccc(Cl)cc2)ccc1Cl	GRIN3A LBD mod 39.1
Cc1ccc(NC(=O)CN2C(=O)CCS(=O)(=O)c3ccccc32)cc1Cl	GRIN3A LBD mod 15
O=C(N/N=C\c1ccc(-c2cccc(Cl)c2)o1)C(=O)NC1CCCC1	GRIN3A LBD mod 24
OCc1csc(=Nc2ccccc2)n1-c1ccccc1	GASC-1 inh 57.3
O=C(Nc1ccccc1C(=O)OCC(=O)c1c[nH]c2ccccc12)c1ccco1	GRIN3A LBD mod 26
O=C(c1cc(COc2c(F)cccc2F)on1)N(Cc1ccccc1)CC1CC1	none
O=C1C2C(c3ccccc3)CC=CC2[C@H](c2cccc([N+](=O)[O-])c2)N1Cc1ccccc1 (stereo partly specified)	none
O=C(CSc1nc(=O)n2cc(Cl)ccc2n1)Nc1cccc2ccccc12	none (no result: T cell HTS)
COc1ccc2ccccc2c1/C=N/NC(=O)c1sc(N)c(C#N)c1C	GRIN3A LBD mod 17
N#Cc1ccc(/C=C\c2nccc3c2[nH]c2ccccc23)cc1	GRIN3A LBD mod 12
CC[C@]12c3[nH]c4ccc(Cl)cc4c3CCN1C(=O)[C@@H](CC(=O)NCCC1=CCCCC1)C[C@@H]2C(=O)N1CCN(C(=O)c2ccco2)CC1	none (no result: T cell HTS, GASC-1 inh)
COc1cccc2c1Oc1ncccc1N(C(=O)CCC(=O)NCc1ccc(F)cc1)C2	Rtt109 Vps75 51
Cc1cc(F)ccc1S(=O)(=O)N1CCCCC1CCNC(=O)C(=O)NCc1ccccn1 (stereo unspecified)	none (no result: Rtt109 Vps75)
COc1cc2c(cc1NC(=O)CCC(=O)O)oc1ccccc12	none
CC(=O)Nc1ccc(Nc2nc(C(F)(F)F)nc3c2nnn3Cc2ccccc2Cl)cc1	GRIN3A LBD mod 13
CCN(CC(=O)Nc1c(F)cccc1F)C(=O)CCN1C(=O)c2cccc([N+](=O)[O-])c2C1=O	none
Cc1nc(-c2ccccc2)nc2sc(C(=O)c3ccc(F)cc3)c(N)c12	GRIN3A LBD mod 15.2
NC(N)=NS(=O)(=O)c1ccc(N/C=C/C(=O)c2ccc(Cl)c(Cl)c2)cc1	GRIN3A LBD mod 13
CC(C)Cc1csc(NC(=O)c2ccccc2Cl)c1C(=O)O	GRIN3A LBD mod 12
C=CCn1c(C)cc(C(=O)COc2nncc3ccccc23)c1C	GRIN3A LBD mod 16
Oc1cccc(NC(=S)Nc2ccc(SC(F)F)cc2)c1	GRIN3A LBD mod 16.4
CNC(=O)COc1ncnc2sc(C)c(C)c12	GRIN3A LBD mod 14
